Screening data deposited in PubChem BioAssay by The Scripps Research Institute Molecular Screening Center.
This is a sample that favours compounds with a hit; in the whole collection about 2.9% have one here.
SIAE inh: inhibitors of human sialic acid acetylesterase SIAE; 370,000 compounds, 0.69% hits; inhibition, % at 9.66 µM; SIAE FP-Rh probe binding, fluorescence polarization; AID 1053197; Q9HAT2;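 active means inhibition above a cutoff: mean of compounds within the control limits plus 3 SD of those, cut at about 17% in these data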;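 further: 0% = plate median of compound wells and 100% = probe without SIAE protein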
HTRA1 inhibitor: inhibitors of human serine peptidase HTRA1; Q92743; recombinant HTRA1, FP-rhodamine activity-based probe, fluorescence polarization; inhibition, % at 5.96 µM; 340,000 compounds, 0.5% hits; in the data active means inhibition above about 36%;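 further: 0% = enzyme with DMSO and 100% = wells lacking enzyme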
Target sequence (Q92743 whole entry, looked up): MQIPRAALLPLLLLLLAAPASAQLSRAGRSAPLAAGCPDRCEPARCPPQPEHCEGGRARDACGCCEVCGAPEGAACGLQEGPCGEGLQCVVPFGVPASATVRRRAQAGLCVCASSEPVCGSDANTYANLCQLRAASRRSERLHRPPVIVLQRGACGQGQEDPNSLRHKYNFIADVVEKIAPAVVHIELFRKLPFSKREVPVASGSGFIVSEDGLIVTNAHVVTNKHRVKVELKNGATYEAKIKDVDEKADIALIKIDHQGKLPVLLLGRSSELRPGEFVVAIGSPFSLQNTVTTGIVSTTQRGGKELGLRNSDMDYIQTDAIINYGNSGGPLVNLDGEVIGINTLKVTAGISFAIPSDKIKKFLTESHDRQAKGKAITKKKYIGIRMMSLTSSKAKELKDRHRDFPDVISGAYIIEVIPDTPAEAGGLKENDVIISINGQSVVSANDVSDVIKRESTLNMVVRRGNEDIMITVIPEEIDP
PAD4 FP inh: blocks human protein arginine deiminase 4 | Q9UM07 | recombinant PAD4, RCA probe fluorescence polarization | inhibition, % at 6.36 µM | 330,000 compounds, 0.41% hits | AID 485272;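 active means percent inhibition above a cutoff equal to the mean of all tested compounds plus 3 SD, cut at about 15% in these data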;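 further: 0% = PAD4 with RCA probe and DMSO and 100% = probe without PAD4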
ABHD4 inh: inhibits mouse alpha/beta hydrolase domain 4. Q8VD66. purified mABHD4, FP-Rh probe fluorescence polarization. inhibition, % at 8.92 µM. 370,000 compounds, 0.54% hits;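 active means inhibition exceeding the mean over every tested compound plus 3 SD, cut at about 30% in these data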;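 further: 0% = plate median of compound wells and 100% = S159A mutant with DMSO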
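Assay system: Wild-type mouse ABHD4 protein | Medium: HEPES pH 7.0 buffer, 150 mM NaCl, 0.01% Pluronic F-127 | Incubation: Enzyme–compound pre-incubation 45 min, then probe 60 min, both 25 °C | Technique: Fluorescence polarization with parallel and perpendicular emission, 525/598 nm | Evaluation: % inhibition of FP-Rh probe binding versus controls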
PRMT1 inh: PRMT1 (human) inhibition, primary screen | recombinant PRMT1, activity-based probe fluorescence polarization | 370,000 compounds, 1.3% hits | AID 652257 | inhibition, % at 2.79 µM | Q99873;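 active means inhibition above about 21% made by adding two undisclosed values, limit read from the data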
TCR CD3 inh: inhibitors of human TCR-CD3 interaction; 360,000 compounds, 0.37% hits; inhibition, % at 9.4 µM; AID 651800; TAMRA-labeled TCR probe fluorescence, biochemical;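 further: recombinant mutant TCR 2C K166C tagged with TAMRA read by polarization; 0% = receptor in buffer alone and 100% = receptor with positive control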
PAD4 FP conf: PAD4 (human) inhibition, confirmed; shares compounds with PAD4 FP inh; recombinant PAD4, RCA probe fluorescence polarization; inhibition, % at 6.36 µM; 1,200 compounds, 28% hits;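 active means mean inhibition across replicates above the hit cutoff set by the earlier primary screen, cut at about 15% in these data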;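 further: inhibitors block active-site labeling by the probe so polarization falls; 0% = PAD4 with probe and DMSO and 100% = probe without PAD4 enzyme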
HTRA1 inh conf: confirmation of human HTRA1 inhibitors; shares compounds with HTRA1 inhibitor; recombinant HTRA1, FP-rhodamine activity-based probe, fluorescence polarization; inhibition, % at 5.96 µM; 1,600 compounds, 66% hits;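 active means mean inhibition over three repeats above a set limit taken from the earlier primary screen, cut at about 37% in these data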;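 further: 0% = HTRA1 with DMSO and 100% = wells lacking HTRA1; inhibitors block probe binding so polarization drops and inhibition rises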
BSA probe FL: interferes with TAMRA-BSA probe, flagging TCR-CD3 hits. shares compounds with TCR CD3 inh. TAMRA-labeled BSA probe fluorescence counterscreen. inhibition, % at 9.4 µM. 1,200 compounds, 10% hits. AID 652035; in the data active means inhibition above about 23%;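 further: 0% = buffer low control and 100% = reference high control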
TCR-CD3 conf: TCR-CD3 interaction inhibition, confirmation; inhibition, % at 9.4 µM; TAMRA-labeled TCR probe fluorescence binding assay; AID 652036; shares compounds with TCR CD3 inh; 1,200 compounds, 48% hits
mABHD4 conf: confirmation of mouse ABHD4 inhibitors. shares compounds with ABHD4 inh. inhibition, % at 8.92 µM. AID 720658. purified mABHD4, FP-Rh probe fluorescence polarization. 1,800 compounds, 55% hits;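 active means mean inhibition across replicates above the hit cutoff set in the primary screen, cut at about 30% in these data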;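 further: 0% = wild-type ABHD4 with DMSO and 100% = catalytically dead S159A mutant with DMSO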
SIAE inh conf: human SIAE inhibition, confirmation | SIAE FP-Rh activity-based probe, fluorescence polarization | inhibition, % at 9.66 µM | shares compounds with SIAE inh | 2,300 compounds, 13% hits;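 active means mean inhibition of the replicates above the hit cutoff set in the primary screen, cut at about 17% in these data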;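 further: 0% = SIAE with DMSO and probe and 100% = probe without SIAE; inhibitors lower polarization as more probe stays unbound to SIAE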
Numbers without * were called inactive; . = no result given; + = active, no number. Unless noted, no stated cut-off is given here; in the data, active means inhibition above about 19%; inactive means the rest.

SMILES	SIAE inh	HTRA1 inhibitor	PAD4 FP inh	ABHD4 inh	PRMT1 inh	TCR CD3 inh	PAD4 FP conf	HTRA1 inh conf	SIAE inh conf	others
COc1ccc(-n2c(SCc3ccc([N+](=O)[O-])cc3)nnc2-c2ccco2)cc1	5	.	.	0	1	.	.	.	.
Cc1cc(-c2csc(N)n2)c(C)n1-c1ccc(Cl)c(Cl)c1	-6	31	-9	14	5	-12	.	.	.
Cn1c(=O)n(C)c2cc(CNC(=O)[C@H]3O[C@@H](n4cnc5c(N)ncnc54)[C@H](O)[C@@H]3O)ccc21	6	.	.	2	0	-1	.	.	.
COC(=O)[C@]12C[C@H](CC(=O)N3CCOCC3)C(=O)N(Cc3cccc4ccccc34)C1=C[C@H](C1CCCC1)O[C@@H]2C	0	.	.	1	-4	.	.	.	.
CN(C(=O)CN1CCCCCC1)c1c(N)n(Cc2ccccc2)c(=O)[nH]c1=O	-3	2	-4	-12	8	-8	.	.	.
COc1ccc(OC)c(N/C(C)=C/C(=O)c2ccncc2)c1	21*	13	23*	49*	14	5	-4	.	3	mABHD4 conf=1
CC(C)CN(/C=N/c1sc2c(c1C#N)CCCCC2)CC(C)C	5	-8	-1	11	0	4	.	.	.
O=C(O)/C=C\C(=O)Nc1ccc(N2CCN(c3ccc(F)cc3)CC2)cc1	33*	43*	24*	44*	5	28*	4	14	3	BSA probe FL=5;TCR-CD3 conf=3;mABHD4 conf=10
O=C(CC1Nc2cccc3cccc(c23)NC1=O)Nc1ccccc1 (stereo not given)	23*	72*	25*	32*	10	4	4	2	4	mABHD4 conf=42*
CCCCCCCC/C=C\CCCCCCCC(=O)O	1	2	3	3	-1	-1	.	.	.
CCOCCCNC(=O)CN1C(=O)CSc2ccc(S(=O)(=O)N3CCOCC3)cc21	0	7	-9	4	-2	0	.	.	.
Cc1cc(O)ccc1N/C=C1\CCCC1=O	46*	31	41*	69*	30*	34*	0	.	1	BSA probe FL=3;TCR-CD3 conf=3;mABHD4 conf=17
CC(C)(C)N(Cc1cn(CC2CCCCC2)nn1)S(=O)(=O)c1ccccc1Br	0	.	.	0	4	.	.	.	.
Cc1cc(C(=O)N/N=C/c2cc([N+](=O)[O-])ccc2O)c2ccccc2n1	-10	-7	-3	6	4	8	.	.	.
CN(C)c1ccc(N/C=C/C(=O)C(C)(C)C)cc1	17*	59*	18*	26	9	13	-9	4	-3
O=c1[nH][nH]c2cc(=O)n(-c3cccc(C(F)(F)F)c3)nc12	11	59*	-2	62*	8	9	.	13	.
CNc1ccccc(-c2ccc3ccccc3n2)c1=O	21*	38*	20*	36*	24*	9	7	4	2	mABHD4 conf=14
Oc1cc(CNC2CCCCC2)c(O)cc1CNC1CCCCC1	3	48*	.	38*	13	6	.	64*	.	mABHD4 conf=56*
Cn1nnnc1Sc1ncnc2scc(-c3ccc(Cl)cc3)c12	3	-28	11	-8	0	11	.	.	.
CCN(CC)c1ccc(/C=N/Nc2ccc(C)cc2)c(O)c1	13	42*	-3	31*	7	4	.	20	.	mABHD4 conf=31*
CNc1ccc2c3c(cccc13)C(=O)N(C)C2=O	70*	84*	95*	103*	+	83*	86*	75*	66*	BSA probe FL=138*;TCR-CD3 conf=104*;mABHD4 conf=119*
COc1ccc(CCn2c(O)cc3nn(-c4nc5ccccc5s4)c(=O)c-3c2C)cc1	2	42*	2	37*	7	1	.	88*	.	mABHD4 conf=17
C[C@H]1[C@H](N(C)C)CC[C@@]23CCCN2C(=O)CCC[C@@H]13	2	.	.	3	1	.	.	.	.
N=c1c(C(=O)NCc2ccco2)cc2c(=O)n3ccccc3nc2n1CCc1ccccc1	-5	-19	0	5	7	9	.	.	.
CC(=O)c1cc(-c2ccccc2)c(=O)n2c1CCC2	0	.	.	3	0	.	.	.	.
SMILES	SIAE inh	HTRA1 inhibitor	PAD4 FP inh	ABHD4 inh	PRMT1 inh	TCR CD3 inh	PAD4 FP conf	HTRA1 inh conf	SIAE inh conf	others
CCOC(=O)CC[C@H]1CC[C@]2(CCCN(C(=O)C3CCCC3)C2)O1	0	.	.	1	3	.	.	.	.
C/C(=C\C(=O)c1ccccc1)Nc1ccc(N2CCOCC2)cc1	18*	17	20*	19	1	1	6	.	-33
COc1ccc2c(c1)CCCN2C(=O)C1CCCN(S(=O)(=O)c2ccc(Br)s2)C1 (stereo not given)	-2	.	.	-5	4	.	.	.	.
O=[N+]([O-])c1cc([N+](=O)[O-])c2nonc2c1Nc1ccc(O)cc1	21*	33	55*	46*	8	43*	8	.	2	BSA probe FL=0;TCR-CD3 conf=5;mABHD4 conf=10
CC(=O)c1sc(N/N=C\c2c(O)ccc3ccccc23)nc1C	14	39*	4	31*	0	7	.	44*	.	mABHD4 conf=28
Cn1c(=O)c(Nc2ccc(Cl)cc2)c2c3c(cccc31)C(=O)c1ccccc1-2	31*	.	33*	42*	93*	42*	50*	.	35*
COc1cccc(CNC(=O)C2CCC(CNS(=O)(=O)c3cccc4cccnc34)CC2)c1OC (stereo not given)	1	.	.	1	3	.	.	.	.
N#C/C(=C\c1ccc(O)c(O)c1)C(=O)Nc1ccccc1	10	68*	3	73*	16	12	.	177*	.	mABHD4 conf=43*
COCCN1Cc2cc(C(=O)OC)c3c(c2C1=O)c1cc(OC)ccc1n3C(=O)c1ccccc1	-16	.	.	-6	2	-2	.	.	.
O=C1C(NS(=O)(=O)c2ccccc2)=C(N2CCN(c3ccc(F)cc3)CC2)C(=O)c2ccccc21	2	48*	-4	53*	6	-6	.	63*	.	mABHD4 conf=63*
COc1ccc(C(=S)N2CCNCC2)cc1	2	-1	-3	-3	1	-6	.	.	.
N#Cc1cccc(NC(=O)Nc2cccs2)c1	10	0	-8	-3	6	-12	.	.	.
Cc1ccc(F)c(NC(=S)Nc2cccc3ccccc23)c1	18*	3	18*	8	4	10	4	.	-1
